Experimental data from ChEMBL document CHEMBL4680184, “Simple amphiphilic α-hydrazido acids: Rational design, synthesis, and in vitro bioactivity profile of a novel class of potential antimicrobial compounds” (Eur J Med Chem, 2020).
≈ marks a conversion by molar mass, not a printed value. Calls of active or inactive are those of the source. The rule behind the calls is not given here.

What was measured:
[1] = Therapeutic index, ratio of HC50 for human erythrocytes to MIC for Staphylococcus aureus ATCC 29213; type: toxicity; settings: read-out: TI
[2] = system: Enterococcus faecalis; experiment: Antibacterial activity against Enterococcus faecalis ATCC 29212 assessed as inhibition of visible growth after 24 hrs by broth microdilution method; type: functional
In short: (§1)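 Compounds dissolved in sterile water at the highest achievable concentration, then serially diluted in Mueller-Hinton II broth per CLSI broth microdilution. Strains grown 6 h in BHI, diluted in MHII to 1 × 10^6 cfu/mL final. Aerobic incubation 37 °C, 24 h; tetracycline internal control; bacteria-only growth controls. MIC = lowest concentration with no visible growth; triplicate.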

[3] = Therapeutic index, ratio of HC50 for human erythrocytes to MIC for Escherichia coli ATCC 25922; type: toxicity; settings: read-out: TI
[4] = system: Staphylococcus aureus; experiment: Antibacterial activity against Staphylococcus aureus ATCC 29213 after preincubated with plasma for 6 hrs by broth microdilution method; type: functional, organism-based
[5] = system: Staphylococcus aureus; experiment: Antibacterial activity against Staphylococcus aureus ATCC 29213 assessed as inhibition of visible growth after 24 hrs by broth microdilution method; type: functional; in short: as §1
[6] = Hemolytic activity against human erythrocytes measured after 1 hr by microplate reader based spectrophotometric analysis; type: ADME, cell-based, Erythrocyte
In short: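 Heparinized fresh human blood washed three times in PBS pH 7.4 (1000 g, 10 min), resuspended ~20 vol %. Equal volume with 1:2 serial dilutions of compound in PBS, 1 h at 37 °C; PBS and 0.2 vol % Triton X-100 controls. Supernatant diluted 1:60, A350 read. HC50 from three- or four-parameter Hill fit; mean of three replicates.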

[7] = system: Pseudomonas aeruginosa; experiment: Antibacterial activity against Pseudomonas aeruginosa ATCC 27853 assessed as inhibition of visible growth after 24 hrs by broth microdilution method; type: functional; in short: as §1
[8] = Chemical stability of the compound in hydrochloride water at 1 ug/ml assessed as compound degradation after 8 weeks; type: physicochemical; settings: buffer, 1344 h, at 1 µg/mL
[9] = Chemical stability of the compound in pH 7.4 phosphate buffered saline at 1 ug/ml assessed as compound degradation after 8 weeks; type: physicochemical; settings: buffer, pH 7.4, 1344 h, at 1 µg/mL
[10] = Chemical stability of the compound in pH 1.5 hydrochloride solution at 1 ug/ml assessed as compound degradation after 8 weeks; type: physicochemical; settings: buffer, pH 1.5, 1344 h, at 1 µg/mL
[11] = system: Escherichia coli; experiment: Antibacterial activity against Escherichia coli ATCC 25922 assessed as inhibition of visible growth after 24 hrs by broth microdilution method; type: functional; in short: as §1
[12] = system: Enterococcus faecium; experiment: Antibacterial activity against Enterococcus faecium 135562 (35C) assessed as inhibition of visible growth after 24 hrs by broth microdilution method; type: functional; in short: as §1
[13] = Retention time of the compound by RP-HPLC analysis; type: physicochemical
In short: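 RP-HPLC on C18 column (5 µm, 200 × 4.6 mm), 0.5 mL/min; hydrochlorides at 0.5–1 mg/mL in water:2-propanol 70:30, gradient to 10:90 over 40 min, then 20 min at 10:90. Adjusted retention time = instrumental retention time minus hold-up time.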

[14] = system: Staphylococcus aureus; experiment: Antibacterial activity against Staphylococcus aureus ATCC 29213; type: functional
In short: (§2)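 Broth microdilution per CLSI: strains grown 6 h in BHI broth, diluted in Mueller-Hinton II broth to 1 × 10^6 cfu/mL, mixed 1:1 with serial dilutions of compound in MHII (compounds dissolved in sterile water); aerobic incubation 37 °C, 24 h. MIC = lowest concentration with no visible growth. Tetracycline internal control; triplicate.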

[15] = system: Enterococcus faecalis; experiment: Antibacterial activity against Enterococcus faecalis ATCC 29212; type: functional; in short: as §1
[16] = system: Staphylococcus aureus; experiment: Antibacterial activity against linezolid-methicillin-resistant Staphylococcus aureus AOUC 0915 assessed as inhibition of visible growth after 24 hrs by broth microdilution method; type: functional; in short: as §2
[17] = system: Escherichia coli; experiment: Antibacterial activity against Escherichia coli ATCC 25922 by broth microdilution method
[18] = system: Staphylococcus aureus; experiment: Antibacterial activity against Staphylococcus aureus ATCC 29213 by broth microdilution method; type: functional; in short: as §1
[19] = system: Enterococcus faecium; experiment: Antibacterial activity against Enterococcus faecium ATCC 135562 by broth microdilution method; type: functional; in short: as §1
[20] = system: Escherichia coli; experiment: Antibacterial activity against Escherichia coli ATCC 25922; type: functional; in short: as §2
[21] = system: Pseudomonas aeruginosa; experiment: microbe, parasite or virus in culture; settings: ATCC 27853
[22] = system: Escherichia coli; experiment: Antibacterial activity against gentamicin-colistin-resistant Escherichia coli 288328 assessed as inhibition of visible growth after 24 hrs by broth microdilution method; type: functional; in short: as §2
[23] = Therapeutic index, ratio of HC50 for human erythrocytes to MIC for gentamycin-colistin-resistant Escherichia coli 288328; type: toxicity
In short: (§3)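 TI = HC50/MIC. HC50: washed heparinized human erythrocytes (~20 vol % in PBS pH 7.4) mixed 1:1 with 1:2 serial compound dilutions in PBS, 1 h at 37 °C; supernatant A350 read; PBS and 0.2 vol % Triton X-100 as 0 and 100% lysis; HC50 by Hill logistic regression, mean of three replicates.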

[24] = system: Cell membrane; experiment: Induction of outer membrane permeabilization in gentamycin-colistin resistant Escherichia coli 288328 assessed as rate constant by measuring NPN uptake at 8 ug/ml […]; settings: dose 8.0 µg/ml
[25] = system: Cell membrane; experiment: Induction of inner membrane permeabilization in gentamycin-colistin resistant Escherichia coli 288328 assessed as increase in fluorescence intensity at 8 ug/ml measured every 1 sec for 10 mins by PI-probe based assay; type: subcellular; settings: dose 8.0 µg/ml, in the assay text read “every 0.1 sec” for “every 1 sec”
In short: (§4)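 Same washed midlog E. coli suspension (PBS pH 7.2, 10^8 cells/mL, 25 °C after 15 min equilibration). Propidium iodide 15 µM working with compound at 8 µg/mL working. Fluorescence ex 535/em 617 nm every 0.1 s over 10 min; rate constant from exponential rise-to-maximum fit; controls without cells or compound.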

[26] = system: Cell membrane; experiment: Induction of inner membrane permeabilization in Escherichia coli ATCC 25922 assessed as increase in fluorescence intensity at 8 ug/ml measured every 1 sec for 10 mins by PI-probe based assay; type: subcellular; settings: dose 8.0 µg/ml, in the assay text read “every 0.1 sec” for “every 1 sec”; in short: as §4
[27] = system: Cell membrane; experiment: Induction of inner membrane permeabilization in Escherichia coli ATCC 25922 assessed as rate constant by measuring PI uptake at 8 ug/ml […]; settings: dose 8.0 µg/ml
[28] = system: Cell membrane; experiment: Induction of outer membrane permeabilization in Escherichia coli ATCC 25922 assessed as rate constant by measuring NPN uptake at 8 ug/ml measured every 1 sec for 10 mins; type: subcellular; settings: dose 8.0 µg/ml, in the assay text read “every 0.1 sec” for “every 1 sec”
In short: (§5)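 Midlog E. coli (6 h growth, 10^8 cells/mL) washed, resuspended in PBS pH 7.2, held at 4 °C, used within 3 h; equilibrated 15 min at 25 °C. NPN 1 µM working plus compound 8 µg/mL working. Fluorescence ex 350/em 420 nm, read every 0.1 s for 10 min; rate constant from exponential rise-to-maximum fit; probe-only, buffer controls.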

[29] = Therapeutic index, ratio of HC50 for human erythrocytes to MIC for linezolid-methicillin-resistant Staphylococcus aureus AOUC 0915; type: toxicity; in short: as §3
[30] = system: Cell membrane; experiment: Induction of outer membrane permeabilization in Escherichia coli ATCC 25922 assessed as increase in fluorescence intensity at 8 ug/ml measured every 1 sec for 10 mins by NPN-probe based assay; type: subcellular; settings: dose 8.0 µg/ml, in the assay text read “every 0.1 sec” for “every 1 sec”; in short: as §5
[31] = system: Cell membrane; experiment: Induction of inner membrane permeabilization in gentamycin-colistin resistant Escherichia coli 288328 assessed as rate constant by measuring PI uptake at 8 ug/ml […]; settings: dose 8.0 µg/ml
[32] = system: Cell membrane; experiment: Induction of outer membrane permeabilization in gentamycin-colistin resistant Escherichia coli 288328 assessed as increase in fluorescence intensity at 8 ug/ml measured every 1 sec for 10 mins by NPN-probe based assay; type: subcellular; settings: dose 8.0 µg/ml, in the assay text read “every 0.1 sec” for “every 1 sec”; in short: as §5

Row | Compound | selectivity ratio [1] | MIC [2] | selectivity ratio [3] | Activity [4] | MIC [5] | HC50 at 1 h [6] | MIC [7] | MIC [11] | MIC [12] | Retention_time [13] | MIC [14] | MIC [15] | MIC [16] | MIC [22] | further results
1 | CCCCCCCCNC(=O)CN(NC(=O)CCCCCCC)C(=O)CN.Cl | 8.2 | 32 µg/mL | 8.2 | Active | 16 µg/mL | 131 µg/mL | 32 µg/mL | 16 µg/mL | 16 µg/mL | 17.8 min |  |  |  |  | Stabilty [8]: Stable; Stabilty [9]: Stable; Stabilty [10]: Stable
2 | COc1cccc(OC)c1C(=O)N[C@@H]1C(=O)N2[C@@H]1SC(C)(C)[C@@H]2C(=O)O [METHICILLIN] |  |  |  |  |  |  |  |  |  |  | 0.5 µg/mL (≈ 1.31 µM) | > 16 µg/mL | > 1020 µg/mL |  | 
3 | H-GIGKFLKKAKKFGKAFVKILKK-NH2 [PEXIGANAN] |  |  |  |  |  |  |  |  |  |  |  |  |  |  | MIC [17]: 16 µg/mL; MIC [18]: 8 µg/mL; MIC [19]: 64 µg/mL
4 | CN(C)[C@@H]1C(O)=C(C(N)=O)C(=O)[C@@]2(O)C(O)=C3C(=O)c4c(O)cccc4[C@@](C)(O)[C@H]3C[C@@H]12 [TETRACYCLINE] |  |  |  |  |  |  |  |  |  |  | 0.12 µg/mL (≈ 0.27 µM) | 8 µg/mL (≈ 18 µM) |  |  | MIC [20]: 0.5 µg/mL (≈ 1.13 µM); MIC [21]: 8 µg/mL (≈ 18 µM)
5 | GENTAMICIN |  |  |  |  |  |  |  |  |  |  | 0.12 µg/mL | 4 µg/mL |  | 128 µg/mL | MIC [20]: 0.25 µg/mL
6 | CCCCCCCCCCCCCCCCCC(=O)NN(CC(=O)NCCCCCCCC)C(=O)CN.Cl | 1.6 | 512 µg/mL | 0.4 |  | 128 µg/mL | 200 µg/mL | 512 µg/mL | 512 µg/mL | 64 µg/mL | 32.2 min |  |  |  |  | 
7 | CCCCCCCCCCCCNC(=O)CN(NC(=O)C(C)(C)C)C(=O)CN.Cl | 99 | 8 µg/mL | 49 | Active | 4 µg/mL | 394 µg/mL | 16 µg/mL | 8 µg/mL | 8 µg/mL | 19.8 min |  |  | 4 µg/mL | 8 µg/mL | selectivity ratio [23]: 49; Activity [24]: 0.31 min⁻¹; Activity [25]: Active; Activity [26]: Active; Activity [27]: 0.22 min⁻¹; Activity [28]: 0.25 min⁻¹; selectivity ratio [29]: 99; Activity [30]: Active; Activity [31]: 0.24 min⁻¹; Activity [32]: Active
8 | CCCCCCCCCCCCNC(=O)CN(NC(=O)c1ccccc1)C(=O)CN.Cl | 49 | 4 µg/mL | 49 | Active | 4 µg/mL | 195 µg/mL | 64 µg/mL | 4 µg/mL | 4 µg/mL | 19.7 min |  |  | 4 µg/mL | 4 µg/mL | selectivity ratio [23]: 49; selectivity ratio [29]: 49
